# Experimental data: ChEMBL document CHEMBL3244147 (J Med Chem, 1978)
# Calls of active or inactive are those of the source. The rule behind the calls is not given here. Where a SMILES comes first, the peptide text is derived from it. The star is where a group is joined. NH(4-N(CH2CH2Cl)2-phenyl) = ClCCN(CCCl)c1ccc(N*)cc1; Cbz = O=C(OCc1ccccc1)*
# What was measured:
# [1] = Toxicity in ip dosed CF1 mouse after 14 days of injection; format: organism-based; details: in vivo
# Summary of the method: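 Female Carworth Farms mice, 16-20 g. Compound was suspended in 1% aqueous methylcellulose (ultrasonicated if insoluble) and diluted to doses of 4-324 mg/kg, given as 0.45 mL per mouse by a single intraperitoneal injection. Five mice per dose; survivors were counted at 14 days. LD50 is expressed in μmol/kg.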
# Sarcoma-180 [2] = experiment: Antitumor activity against mouse Sarcoma 180 at 10 to 50% of LD50; format: functional
# Summary of the method: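 Mice carrying well-advanced Sarcoma-180 tumours received a single intraperitoneal dose.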
# Liver [3] = experiment: Prodrug conversion in guinea pig liver homogenate assessed as release of labelled carbobenzyloxy-L-pro-lyl-L-leucine; format: ADME, tissue-based, Cavia porcellus
# Liver [4] = experiment: Prodrug conversion in mouse liver homogenate assessed as release of labelled carbobenzyloxy-L-pro-lyl-L-leucine; format: ADME, tissue-based
# [5] = Drug metabolism assessed as bacterial collagenase-mediated compound disappearance after 24 hrs by TLC autoradiography; format: ADME
# Summary of the method: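 14C-labelled substrate at 2 mg/mL in dimethyl sulfoxide. 0.3 mL of it was mixed with 0.95 mL of pH 7.3 barbiturate/acetate/NaCl buffer containing calcium acetate, actidione and DMSO; the reaction mixture was 28% DMSO. The buffer held 5 mg bacterial collagenase (375 units/mg). Controls had no enzyme, trypsin or bovine serum albumin. Products were followed by TLC autoradiography.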
# Liver [6] = experiment: Prodrug conversion in mouse liver homogenate assessed as cleavage of labelled compound; format: ADME, tissue-based
# Liver [7] = experiment: Prodrug conversion in rat liver homogenate assessed as release of labelled carbobenzyloxy-L-pro-lyl-L-leucine; format: ADME, tissue-based
# Liver [8] = experiment: Prodrug conversion in guinea pig liver homogenate assessed as cleavage of labelled compound; format: ADME, tissue-based, Cavia porcellus
# Sarcoma-180 [9] = experiment: Drug metabolism assessed as mouse Sarcoma 180 homogenate-mediated compound disappearance after 24 hrs by TLC autoradiography; format: ADME; details: sarcoma-180, 24 h
# Summary of the method: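 S-180 tumour tissue (0.85 g) was homogenised in cold pH 7.3 calcium acetate/DMSO buffer containing actidione, then spun at 5000 rpm for 10 min. The supernatant replaced enzyme in the collagenase-type assay with 14C-labelled substrate (2 mg/mL in DMSO) in 28% DMSO reaction mixture. Disappearance and products were read by TLC autoradiography.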
# [10] = Prodrug conversion in pig liver homogenate assessed as release of labelled carbobenzyloxy-L-pro-lyl-L-leucine; format: ADME, tissue-based, Sus scrofa
# Liver [11] = experiment: Prodrug conversion in rat liver homogenate assessed as cleavage of labelled compound; format: ADME, tissue-based
# [12] = Prodrug conversion in pig liver homogenate assessed as cleavage of labelled compound; format: ADME, tissue-based, Sus scrofa
structure (smiles),measurement,setting,value
CC(C)C[C@H](N)C(=O)NCC(=O)N1CCC[C@H]1C(=O)NCC(=O)Nc1ccc(N(CCCl)CCCl)cc1.O=C(O)C(F)(F)F (H-LGPG-{NH(4-N(CH2CH2Cl)2-phenyl)}),LD50 at 336 h,[1],10.4 µmol/kg
CC(C)C[C@H](NC(=O)[C@@H]1CCCN1C(=O)[C@@H](Cc1ccccc1)NC(=O)OC(C)(C)C)C(=O)NCC(=O)N1CCC[C@H]1C(=O)NCC(=O)Nc1ccc(N(CCCl)CCCl)cc1,LD50 at 336 h,[1],105 µmol/kg
CC(C)C[C@H](NC(=O)[C@@H]1CCCN1C(=O)[C@H](N)CCCCN)C(=O)NCC(=O)N1CCC[C@H]1C(=O)NCC(=O)Nc1ccc(N(CCCl)CCCl)cc1.O=C(O)C(F)(F)F,Activity,Sarcoma-180 [2],inactive
same,LD50 at 336 h,[1],78 µmol/kg
CC(C)C[C@H](NC(=O)[C@@H]1CCCN1C(=O)[C@H](N)Cc1ccccc1)C(=O)NCC(=O)N1CCC[C@H]1C(=O)NCC(=O)Nc1ccc(N(CCCl)CCCl)cc1.O=C(O)C(F)(F)F,LD50 at 336 h,[1],106 µmol/kg
CC(C)C[C@H](NC(=O)[C@@H]1CCCN1C(=O)O[14CH2]c1ccccc1)C(=O)NCC(=O)N1CCC[C@H]1C(=O)NCC(=O)Nc1ccc(N(CCCl)CCCl)cc1,Drug metabolism,Liver [3],metabolite_detected
same,Drug metabolism,Liver [4],metabolite_detected
same,Drug metabolism,[5],metabolite_detected
same,Drug metabolism,Liver [6],metabolite_detected
same,Drug metabolism,Liver [7],metabolite_detected
same,Drug metabolism,Liver [8],metabolite_detected
same,Drug metabolism,Sarcoma-180 [9],metabolite_detected
same,Drug metabolism,[10],metabolite_detected
same,Drug metabolism,Liver [11],metabolite_detected
same,Drug metabolism,[12],metabolite_detected
CC(C)C[C@H](NC(=O)[C@@H]1CCCN1C(=O)OCc1ccccc1)C(=O)NCC(=O)N1CCC[C@H]1C(=O)NCC(=O)Nc1ccc(N(CCCl)CCCl)cc1 (Cbz-PLGPG-{NH(4-N(CH2CH2Cl)2-phenyl)}),Activity,Sarcoma-180 [2],inactive
same,LD50 at 336 h,[1],123 µmol/kg
O=C(CNC(=O)[C@@H]1CCCN1C(=O)OCc1ccccc1)Nc1ccc(N(CCCl)CCCl)cc1,LD50 at 336 h,[1],119 µmol/kg
CC(C)C[C@H](NC(=O)[C@@H]1CCCN1C(=O)[C@@H](CCCCNC(=O)OC(C)(C)C)NC(=O)OC(C)(C)C)C(=O)NCC(=O)N1CCC[C@H]1C(=O)NCC(=O)Nc1ccc(N(CCCl)CCCl)cc1,LD50 at 336 h,[1],100 µmol/kg
CC(C)C[C@H](NC(=O)[C@@H]1CCCN1C(=O)[C@@H](C)NC(=O)OC(C)(C)C)C(=O)NCC(=O)N1CCC[C@H]1C(=O)NCC(=O)Nc1ccc(N(CCCl)CCCl)cc1,LD50 at 336 h,[1],94.5 µmol/kg
NCC(=O)N1CCC[C@H]1C(=O)NCC(=O)Nc1ccc(N(CCCl)CCCl)cc1.O=C(O)C(F)(F)F,LD50 at 336 h,[1],19.7 µmol/kg
